In publication PMC10718296 (RSC Advances, 2023):
Like-named read-outs stand apart in the source and are kept apart here.

How the values were obtained:
[1] = system: human skin cancer cell line (A375); test: MTT-based cytotoxicity assay, A375; type: cell-based
Method in brief: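 Cells seeded at 10 000/well in medium with 5% FBS, grown 48 h at 37 °C, 5% CO₂, then exposed to test compound at various concentrations (up to 100 μM) for 48 h, in triplicate; medium alone as control. MTT solution (5 mg ml⁻¹) added for 4 h at 37 °C, formazan dissolved in DMSO, absorbance read at 570 nm; inhibition % = 100 − (A sample/A control × 100).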

[2] = system: laryngeal carcinoma cell line (Hep-2); test: MTT-based cytotoxicity assay, Hep-2; type: cell-based, human; conditions: read-out: Anticancer (IC50) Hep-2
Method in brief: (§1)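 Cells seeded at 10 000/well in medium with 5% FBS and held 48 h at 37 °C, 5% CO₂, 100% humidity. Test compound at various concentrations added for 48 h under the same conditions, in triplicate, with compound-free medium as control. MTT (5 mg ml⁻¹ solution) added for 4 h at 37 °C, formazan dissolved in DMSO, A570 read. % inhibition = 100 − A(sample)/A(control) × 100.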

[3] = system: breast cancer cell line (MCF-7); test: MTT-based cytotoxicity assay, MCF-7; type: cell-based, human; conditions: read-out: Anticancer (IC50) MCF-7
Method in brief: as §1

[4] = system: hepatocellular carcinoma cell line (HepG2); test: MTT-based cytotoxicity assay, HepG2; type: cell-based, human; conditions: read-out: Anticancer (IC50) HepG2
Method in brief: as §1

[5] = system: non-cancerous normal cell (Vero); test: MTT-based cytotoxicity assay, normal Vero cell; conditions: for Cytotoxicity to non-cancerous cells (in words): cell viability assay up to 100 μM, Fig. 3
Method in brief: as §1

[6] = Homo sapiens, A-375, 48 h, read-out: Anticancer (IC50) A375, MTT, 48 hours, average of three independent experiments
[7] = MTT, 48 hours, average of three independent experiments

| Molecule | IC50 [1, 6] [µM] | IC50 ([2]; Homo sapiens, HEp-2, 48 h) [µM] | IC50 ([3]; Homo sapiens, MCF7, 48 h) [µM] | IC50 ([4]; Homo sapiens, HepG2, 48 h) [µM] | Cytotoxicity to non-cancerous cells (in words) [5] | IC50 ([1]; read-out: Anticancer (IC50) A375, MTT, 48 hours, average of three independent experiments) [µM] | IC50 ([5]; read-out: Anticancer (IC50) Vero, MTT, 48 hours, non-cancerous normal cell, average of three independent experiments) [µM] | IC50 [2, 7] [µM] | IC50 [3, 7] [µM] | IC50 [4, 7] [µM] |
| --- | --- | --- | --- | --- | --- | --- | --- | --- | --- | --- |
| Nc1ccc(-c2nc3cnccn3c2N)cc1 [10d, 2-(4-Aminophenyl)imidazo[1,2-a]pyrazin-3-amine] | 25 ± 1.45 | 38 ± 2.2 | 30 ± 3.32 | 34 ± 2.64 | – | – | – | – | – | – |
| CN(C)c1ccc(-c2nc3cnccn3c2N)cc1 [10i, 2-(4-(Dimethylamino)phenyl)imidazo[1,2-a]pyrazin-3-amine] | 16 ± 1.2 | 28 ± 3.1 | 17 ± 0.52 | 26 ± 0.9 | non-toxic to non-cancerous cells | – | – | – | – | – |
| Nc1ccc(-c2nc3ccccn3c2N)cc1 [12d, 2-(4-Aminophenyl)imidazo[1,2-a]pyridin-3-amine] | 38 ± 2.4 | 20 ± 5.8 | 50 ± 1.82 | 35 ± 2.5 | – | – | – | – | – | – |
| O=[N+]([O-])c1ccc(-c2nc3ccccn3c2NC2CCCCC2)cc1 [12k, N-Cyclohexyl-2-(4-nitrophenyl)imidazo[1,2-a]pyridin-3-amine] | 41 ± 5 | 30 ± 8 | 52 ± 0.8 | 40 ± 1.5 | – | – | – | – | – | – |
| COc1cccc2c1C(=O)c1c(O)c3c(c(O)c1C2=O)C[C@@](O)(C(=O)CO)C[C@@H]3O[C@H]1C[C@H](N)[C@H](O)[C@H](C)O1 [Doxorubicin, reference compound] | 5.16 | 10 ± 0.5 | 0.85 ± 0.02 | 1.5 ± 0.09 | – | – | – | – | – | – |
| CC(C)(C)Nc1c(-c2ccccc2[N+](=O)[O-])nc2cnccn12 [10e, N-(tert-Butyl)-2-(2-nitrophenyl)imidazo[1,2-a]pyrazin-3-amine] | 34 ± 3.2 | 80 ± 1.37 | 100 ± 8.64 | 40 ± 2.52 | – | – | – | – | – | – |
| CC(C)(C)Nc1c(-c2ccc([N+](=O)[O-])cc2)nc2cnccn12 [10a, N-(tert-Butyl)-2-(4-nitrophenyl)imidazo[1,2-a]pyrazin-3-amine] | 36 ± 3.1 | 50 ± 3.42 | > 100 | 40 ± 2.52 | – | – | – | – | – | – |
| CC(C)(C)Nc1c(-c2ccccc2[N+](=O)[O-])nc2ccccn12 [12e, N-(tert-Butyl)-2-(2-nitrophenyl)imidazo[1,2-a]pyridin-3-amine] | > 100 | 55 ± 0.4 | > 100 | 62 ± 4.8 | – | – | – | – | – | – |
| Nc1ccc(-c2nc3ccccn3c2NC2CCCCC2)cc1 [12l, 2-(4-Aminophenyl)-N-cyclohexylimidazo[1,2-a]pyridin-3-amine] | 30 ± 0.1 | 20 ± 5.2 | 35 ± 1.5 | 25 ± 0.2 | – | – | – | – | – | – |
| CC(C)(C)Nc1c(-c2ccccc2N)nc2cnccn12 [10f, 2-(2-Aminophenyl)-N-(tert-Butyl)imidazo[1,2-a]pyrazin-3-amine] | 20 ± 1.57 | 25 ± 5.2 | 26 ± 2.38 | 20 ± 4.64 | – | – | – | – | – | – |
| Nc1c(-c2ccc([N+](=O)[O-])cc2)nc2ccccn12 [12c, 2-(4-Nitrophenyl)imidazo[1,2-a]pyridin-3-amine] | 50 ± 1.8 | 35 ± 2.4 | > 100 | 48 ± 4.8 | – | – | – | – | – | – |
| CC(C)(C)Nc1c(-c2ccccc2N)nc2ccccn12 [12f, 2-(2-Aminophenyl)-N-(tert-butyl)imidazo[1,2-a]pyridin-3-amine] | 28 ± 1.5 | 28 ± 5 | 24 ± 5.8 | 32 ± 0.1 | – | – | – | – | – | – |
| CC(C)(C)Nc1c(-c2ccc([N+](=O)[O-])cc2)nc2ccccn12 [12a, N-(tert-Butyl)-2-(4-nitrophenyl)imidazo[1,2-a]pyridin-3-amine] | 45 ± 2.5 | 32 ± 5.5 | 55 ± 5.25 | 30 ± 2.5 | – | – | – | – | – | – |
| 2-(2-Nitrophenyl)imidazo[1,2-a]pyrazin-3-amine [10l] | – | – | – | – | – | 27 ± 5 | 67 ± 4.54 | 64 ± 2.45 | 80 ± 4.53 | 32 ± 4.64 |
| Nc1c(-c2ccccc2[N+](=O)[O-])nc2ccccn12 [12g, 2-(2-Nitrophenyl)imidazo[1,2-a]pyridin-3-amine] | 62 ± 2.4 | 50 ± 5.2 | > 100 | > 100 | – | – | – | – | – | – |
| CN(C)c1ccc(-c2nc3ccccn3c2N)cc1 [12j, 2-(4-(Dimethylamino)phenyl)imidazo[1,2-a]pyridin-3-amine] | 25 ± 1.4 | 45 ± 5 | 30 ± 5 | 35 ± 4.8 | – | – | – | – | – | – |
| O=[N+]([O-])c1ccc(-c2nc3cnccn3c2NC2CCCCC2)cc1 [10j, N-Cyclohexyl-2-(4-nitrophenyl)imidazo[1,2-a]pyrazin-3-amine] | 25 ± 5.41 | 44 ± 6.4 | 24 ± 0.15 | 40 ± 1.4 | – | – | – | – | – | – |
| Nc1ccccc1-c1nc2cnccn2c1NC1CCCCC1 [10m, 2-(2-Aminophenyl)-N-cyclohexylimidazo[1,2-a]pyrazin-3-amine] | 23 ± 1.5 | 28 ± 4.28 | 44 ± 2.68 | 20 ± 2.15 | – | – | – | – | – | – |
| CN(C)c1ccc(-c2nc3cnccn3c2NC(C)(C)C)cc1 [10h, N-(tert-Butyl)-2-(4-(dimethylamino)phenyl)imidazo[1,2-a]pyrazin-3-amine] | 30 ± 2.84 | 45 ± 0.5 | 50 ± 6.41 | 34 ± 5.5 | – | – | – | – | – | – |
| Nc1ccccc1-c1nc2cnccn2c1N [10g, 2-(2-Aminophenyl)imidazo[1,2-a]pyrazin-3-amine] | 20 ± 5.8 | 22 ± 2.15 | 30 ± 1.24 | 25 ± 4.54 | – | – | – | – | – | – |
| CC(C)(C)Nc1c(-c2ccc(N)cc2)nc2ccccn12 [12b, 2-(4-Aminophenyl)-N-(tert-butyl)imidazo[1,2-a]pyridin-3-amine] | 11 ± 0.07 | 11 ± 0.8 | 11 ± 0.5 | 13 ± 1.2 | non-toxic to non-cancerous cells | – | – | – | – | – |
| CN(C)c1ccc(-c2nc3ccccn3c2NC(C)(C)C)cc1 [12i, N-(tert-Butyl)-2-(4-(dimethylamino)phenyl)imidazo[1,2-a]pyridin-3-amine] | 12 ± 0.7 | 20 ± 2.7 | 17 ± 0.92 | 19 ± 1.3 | non-toxic to non-cancerous cells | – | – | – | – | – |
| CC(C)(C)Nc1c(-c2ccc(N)cc2)nc2cnccn12 [10b, 2-(4-Aminophenyl)-N-(tert-butyl)imidazo[1,2-a]pyrazin-3-amine] | 16 ± 0.96 | 20 ± 1.64 | 21 ± 1.64 | 18 ± 1.32 | non-toxic to non-cancerous cells | – | – | – | – | – |
| Nc1ccc(-c2nc3cnccn3c2NC2CCCCC2)cc1 [10k, 2-(4-Aminophenyl)-N-cyclohexylimidazo[1,2-a]pyrazin-3-amine] | 30 ± 1.5 | 34 ± 4.56 | 65 ± 2.41 | 28 ± 2.48 | – | – | – | – | – | – |
| Nc1ccccc1-c1nc2ccccn2c1N [12h, 2-(2-Aminophenyl)imidazo[1,2-a]pyridin-3-amine] | 55 ± 1.5 | 44 ± 1.4 | 61 ± 2.4 | 54 ± 1.5 | – | – | – | – | – | – |
| Nc1c(-c2ccc([N+](=O)[O-])cc2)nc2cnccn12 [10c, 2-(4-Nitrophenyl)imidazo[1,2-a]pyrazin-3-amine] | 24 ± 2.48 | 45 ± 1.6 | 40 ± 3.8 | 30 ± 1.43 | – | – | – | – | – | – |
